Measured values from different studies.
Lines come from different studies, so protocols differ.
Nos2: Nitric oxide synthase, inducible (Nos2, Mus musculus, UniProt P29477)
ESR2: Estrogen receptor beta (ESR2, Homo sapiens, UniProt Q92731)
LATS2: Serine/threonine-protein kinase LATS2 (LATS2, Homo sapiens, UniProt Q9NRM7)

| Compound | target | observed | mode | technique | concentration | measurement | result |
| --- | --- | --- | --- | --- | --- | --- | --- |
| CCN(CC)CCCC[C@H](NC(=O)[C@H](CC(C)C)NC(=O)[C@H](C)NC(=O)[C@H](Cc1ccccc1)NC(=O)c1ccc(C(C)(C)C)cc1)C(=O)N[C@@H](CO)C(=O)OC | Histone-lysine N-methyltransferase ASH1L (ASH1L, Homo sapiens, UniProt Q9NR48) | thermal stability | – | DSF | 25 µM | ΔTm | -0.39 °C |
| Cc1ncc(C)n2nc(/C=C/c3nc(N4CCCC4)cc(N4CCOCC4)n3)nc12 | Nos2 | enzyme activity | inhibitor | – | 10 µM | inhibition | 10% |
| O=C(Nc1cccnn1)N1CCN([C@@H]2CCOc3cc(C(F)(F)F)ccc32)CC1 | Neprilysin (MME, Homo sapiens, UniProt P08473) | enzyme activity | inhibitor | – | 20 µM | inhibition | 3% |
| Nc1ncc(-c2nc(N3CCOCC3)nc(N3CCOCC3)n2)c(C(F)F)n1 | Serine/threonine-protein kinase 38 (STK38, Homo sapiens, UniProt Q15208) | binding | – | competition with immobilised ligand | 10 µM | remaining binding | 66% |
| c1ccc(C(NCCNC(c2ccccc2)c2ccccc2)c2ccccc2)cc1 | ESR2 | enzyme activity | inhibitor | – | 10 µM | inhibition | 14% |
| Cc1nn(C)cc1-c1nc2c(N3CCN(Cc4ccc(Cl)cc4)CC3)c(Cl)cnc2[nH]1 | LATS2 | binding | – | competition with immobilised ligand | 1 µM | remaining binding | 77% |
| C#Cc1n[nH]c2c(-c3cn([C@@H](C)c4ccccn4)c(=O)[nH]c3=O)cc(F)cc12 | Tyrosine-protein kinase JAK2 (JAK2, Homo sapiens, UniProt O60674) | enzyme activity | inhibitor | – | 0.1 µM | inhibition | -1% |
| COc1cc(Nc2ncc(F)c(Nc3ccc4c(n3)NC(=O)C(C)(C)O4)n2)cc(OC)c1OC | LATS2 | binding | – | competition with immobilised ligand | 10 µM | inhibition | 100% |
| C[C@H](C(=O)N[C@H]1COc2ccccc2[C@@H]1S(C)(=O)=O)c1ccc(F)cc1 | ESR2 | enzyme activity | inhibitor | – | 10 µM | inhibition | 3% |
| COCc1c(-c2cc3cc(C)cc(OC)c3s2)c2c(N)ncnn2c1CN1CCNC(=O)C1 | Nos2 | enzyme activity | inhibitor | – | 10 µM | inhibition | 17% |
| COc1ncccc1-c1cnn2ccc(N3CCN(C(=O)OC(C)C)CC3)nc12 | Phosphatidylinositol 5-phosphate 4-kinase type-2 gamma (PIP4K2C, Homo sapiens, UniProt Q8TBX8) | binding | – | competition with immobilised ligand | 1 µM | remaining binding | 9.5% |
| Cc1sc2c(c1C)C(c1ccc(Cl)cc1)=N[C@@H](CC(=O)OC(C)(C)C)c1nnc(C)n1-2 | Stimulator of interferon genes protein (STING1, Homo sapiens, UniProt Q86WV6, H232R) | thermal stability | – | DSF | 200 µM | ΔTm | -1.58 °C |
